Experimental data from different studies.
Lines come from different studies, so protocols differ.
Target: Serine/threonine-protein kinase 3 (STK3, Homo sapiens, UniProt Q13188)
Residues used in one study (Q13188 1-491): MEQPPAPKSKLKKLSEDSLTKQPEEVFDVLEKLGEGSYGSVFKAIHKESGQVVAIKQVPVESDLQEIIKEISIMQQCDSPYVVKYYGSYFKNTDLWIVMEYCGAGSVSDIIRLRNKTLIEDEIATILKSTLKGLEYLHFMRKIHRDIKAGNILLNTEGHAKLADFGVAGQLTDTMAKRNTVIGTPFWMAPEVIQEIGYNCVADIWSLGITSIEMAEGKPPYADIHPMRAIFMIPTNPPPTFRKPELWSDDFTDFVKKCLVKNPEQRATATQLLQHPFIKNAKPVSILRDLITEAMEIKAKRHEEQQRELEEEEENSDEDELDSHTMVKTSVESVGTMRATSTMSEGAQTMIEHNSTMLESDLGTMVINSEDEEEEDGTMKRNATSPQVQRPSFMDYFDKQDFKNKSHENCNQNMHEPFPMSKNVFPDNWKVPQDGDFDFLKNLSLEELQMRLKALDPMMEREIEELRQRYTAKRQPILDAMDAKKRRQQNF

With `FC(F)(F)Oc1cccc(-c2cnc3ccc(-c4ccncc4)nn23)c1` the activity vs control was 71% (enzyme activity; inhibitor; radiometric; 5 µM).
For `Cn1c2c(Cl)c(Cl)ccc2c2cc[nH]c(=O)c21`, the ΔTm was 1.9 °C (thermal stability; DSF; 10 µM).
The remaining activity of `CCN(CC)c1ccc(C2=NNC(=O)CC2C)cc1[N+](=O)[O-]` (stereo not shown) is reported as 87% (enzyme activity; inhibitor; 10 µM).
The inhibition of `Cc1ccc(Nc2nccc(N(C)c3ccc4c(C)n(C)nc4c3)n2)cc1S(N)(=O)=O` is reported as 1% (cell-free assay; inhibitor; 0.3 µM).
For `CO[C@@H](C)c1c(Nc2ccc([C@H](N(C)C(=O)C3CCS(=O)(=O)CC3)C(F)(F)F)cc2)cnc2cc(Cl)nn12`, the remaining binding was 92% (cell-free assay; competition with immobilised ligand; 1 µM).
With `CC(C)(C)C(=O)c1sc(NC2CCCCC2)nc1N` the remaining activity was 104% (enzyme activity; inhibitor; 10 µM).
The ΔTm of `N#CC1c2c([nH]c3c(Cl)c(Cl)ccc23)C(=O)NC12CCCCC2` (racemic) is reported as 0.6 °C (thermal stability; DSF; 10 µM).
For `O=C(O)[C@@H]1[C@@H](Cn2nnc3ccccc3c2=O)CC[C@H]1C(=O)c1ccc(OCCC2CCOCC2)cc1`, the remaining binding was 100% (cell-free assay; competition with immobilised ligand; 1 µM).
The activity vs control of `Cc1ccc(C(=O)NCc2ccsc2)cc1C#Cc1cn(C(C)C)c2ncnc(N)c12` is reported as 78% (enzyme activity; inhibitor; 1 µM).
`COc1cc(Nc2cnc(C#N)c(O[C@H](C)CN(C)C)n2)ncc1-c1cnn(C)c1` gave a remaining activity of 30% (enzyme activity; inhibitor; radiometric; 10 µM).
The remaining signal of `COc1cc2c(N3CCN(C(=O)Nc4ccc(OC(C)C)cc4)CC3)ncnc2cc1OCCCN1CCCCC1` is reported as 94.7% (cell-free assay; 0.5 µM).
`Cc1sc(C(=O)NC2COC2)cc1-n1cc(NC(=O)Nc2c(F)cccc2Cl)cn1` gave a remaining activity of 93.9% (enzyme activity; inhibitor; 10 µM).
With `Cn1c(=O)n(-c2ccc(C(C)(C)C#N)cc2)c2c3cc(-c4cnc5ccccc5c4)ccc3ncc21` the remaining activity was 89% (enzyme activity; inhibitor; 10 µM).
For `CC(C)(C)c1nc2c(s1)c1nc(N)ncc1c1ccc(NS(=O)(=O)c3c(F)cccc3F)c(F)c12`, the remaining activity was 89% (enzyme activity; inhibitor; radiometric; 1 µM).
With `CC(=O)C1=C(C)N(c2cccc(C(F)(F)F)c2)C(=O)N[C@@H]1c1ccc(C#N)nc1` the remaining binding was 93.1% (cell-free assay; competition with immobilised ligand; 1 µM).
`COc1cc2ncnc(Nc3ccc(Oc4ccccc4)c(C)c3C)c2cc1OC` gave an inhibition of 1% (enzyme activity; inhibitor; 1 µM).
`O=C1NC(=O)c2cc(Nc3ccc(F)cc3)c(Nc3ccc(F)cc3)cc21` gave a remaining signal of 90.7% (cell-free assay; 0.5 µM).
`CN1CCN(c2cnc3c(C4CCN(C(=O)c5ccc(OC(F)(F)F)cc5N)CC4)ncnc3c2)CC1` gave a remaining binding of 82% (cell-free assay; competition with immobilised ligand; 1 µM).
With `Cc1cc(NC(=O)c2cccc3cc(-c4cccc5[nH]nc(N)c45)ccc23)ccc1F` the activity vs control was 98% (enzyme activity; inhibitor; 0.1 µM).
